Experimental data as given in ChEMBL document CHEMBL2057145, “Development of novel antibacterial agents against methicillin-resistant Staphylococcus aureus” (Bioorg Med Chem, 2012).
In brackets after ≈: the same amount, converted by molar mass.

What was measured:
[1] = tested on: Staphylococcus epidermidis; test: Antibacterial activity against Staphylococcus epidermidis ATCC 35984 after 24 hrs by broth microdilution method; format: functional; details: RP62A
[2] = Selectivity ratio of IC50 for human HT-29 cells to MIC for Staphylococcus aureus ATCC 29213; format: functional
Summary of the method: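 Ratio of HT-29 IC50 (MTT assay, 24 h exposure) to MIC against S. aureus ATCC 29213 (CLSI broth microdilution, 24 h, 37 °C).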

Staphylococcus aureus [3] = test: Antibacterial activity against Staphylococcus aureus ATCC 29213 after 24 hrs by broth microdilution method; format: functional; details: ATCC 29213, 24 h
HT-29 = test: Antiproliferative activity against human HT-29 cells after 24 hrs by MTT assay; format: cell-based; details: HT-29, 24 h
Summary of the method: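 HT-29 human colon adenocarcinoma cells seeded at 1 × 10⁴ cells/well in RPMI 1640 with 10% FBS and 10 µg/mL gentamicin, left overnight at 37 °C, 5% CO₂. Medium then replaced with medium holding test agents (final DMSO 0.1%; DMSO-only controls), at least 6 wells per condition, for 24 h. Viability read by MTT (0.5 mg/mL, 2 h, 37 °C), DMSO solubilization, absorbance 570 nm.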

[4] = tested on: Staphylococcus lugdunensis; test: Antibacterial activity against Staphylococcus lugdunensis isolate NTUH after 24 hrs by broth microdilution method; format: functional
[5] = tested on: Staphylococcus intermedius; test: Antibacterial activity against Staphylococcus intermedius ATCC 29663 after 24 hrs by broth microdilution method; format: functional; details: ATCC 29663, 24 h
Mus musculus [6] = test: Toxicity in C57BL/6 mouse infected with methicillin-resistant Staphylococcus aureus ATCC 33592 assessed as weight loss at 30 mg/kg, ip administered 1 hr post infection; format: organism-based; parameters: dose 30 mg/kg, route intraperitoneal; details: in vivo
Summary of the method: (§1)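 Female C57BL/6 mice, N = 5 per group, were infected ip with a 100% lethal dose of MRSA, 7 × 10⁷ CFU in 0.3 ml PBS. At 1 h they received one ip dose of 30 mg/kg in vehicle (40% PEG-400, 10% […], 10% DMSO in normal saline). Body weight and morbidity were recorded daily for 7 days. Mice were sacrificed on significant morbidity, including 20% weight loss.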

Mus musculus [7] = test: Toxicity in C57BL/6 mouse infected with methicillin-resistant Staphylococcus aureus ATCC 33592 assessed as lethargy at 30 mg/kg, ip administered 1 hr post infection; format: organism-based; parameters: dose 30 mg/kg, route intraperitoneal; details: in vivo; summary of the method: as §1
Staphylococcus aureus [8] = test: Antibacterial activity against methicillin-resistant Staphylococcus aureus ATCC 33592 infected in C57BL/6 mouse assessed as mouse survival time at 30 mg/kg, ip administered 1 hr post infection; format: functional; details: route intraperitoneal; summary of the method: as §1
Mus musculus [9] = test: Toxicity in C57BL/6 mouse infected with methicillin-resistant Staphylococcus aureus ATCC 33592 assessed as decrease in body temperature at 30 mg/kg, ip administered 1 hr post infection; format: organism-based; parameters: dose 30 mg/kg, route intraperitoneal; details: in vivo; summary of the method: as §1
Staphylococcus aureus [10] = test: Bactericidal activity against Staphylococcus aureus ATCC 29213 assessed as decrease in bacterial count at 8 times compound MIC after 24 hrs by time-kill assay; format: functional; parameters: scale not given: the % may be the effect or the level left
Summary of the method: (§2)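 S. aureus ATCC 29213 at 5 × 10⁵ CFU/mL in CAMHB exposed to test agents at 2-, 4- and 8-fold MIC, in triplicate. DMSO-matched medium served as control. At successive times, aliquots serially diluted in PBS and plated on LB agar (37 °C, 16 h). Counts given as CFU/mL, mean ± SD (n = 3); 99.9% killing used as reference.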

Staphylococcus aureus [11] = test: Bactericidal activity against Staphylococcus aureus ATCC 29213 assessed as decrease in bacterial count at 2 to 8 times compound MIC by time-kill assay; format: functional, organism-based; details: TDE = time-dependent effect; summary of the method: as §2
Staphylococcus aureus [12] = test: Antibacterial activity against methicillin-resistant Staphylococcus aureus ATCC 33592 after 24 hrs by broth microdilution method; format: functional; details: ATCC 33592, 24 h
Summary of the method: (§3)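 CLSI broth microdilution. Bacteria grown overnight on LB agar, suspended in PBS, then exposed to test agents at 0.25 to 64 µg/mL in triplicate. Incubation 37 °C for 24 h. MIC is the lowest concentration with no visible bacterial growth. DMSO stocks diluted in culture medium to a final DMSO of 0.1%.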

Staphylococcus aureus [13] = test: Antibacterial activity against methicillin-resistant Staphylococcus aureus expressing […] subtype VT after 24 hrs by broth microdilution method; format: functional; summary of the method: as §3
Staphylococcus aureus [14] = test: Antibacterial activity against Staphylococcus aureus assessed as log decrease in bacterial CFU at 32 ug/ml after 24 hrs; format: functional

## NCCCC[C@@H](N)C(=O)Nc1ccc(-n2nc(C(F)(F)F)cc2-c2ccc3c(ccc4ccccc43)c2)cc1
[1]
  MIC: 4 µg/mL (≈ 7.52 µM)
[2]
  Ratio: 0.8
Staphylococcus aureus [3]
  MIC: 4 µg/mL (≈ 7.52 µM)

## NS(=O)(=O)c1ccc(-n2nc(C(F)(F)F)cc2-c2ccc(-c3ccc(Cl)cc3)cc2)cc1
[1]
  MIC: 8 µg/mL (≈ 16.7 µM)
[2]
  Ratio: 3.1
Staphylococcus aureus [3]
  MIC: 4 µg/mL (≈ 8.37 µM)
HT-29
  IC50: 12.5 µg/mL (≈ 26.2 µM)

## NS(=O)(=O)Nc1ccc(-n2nc(C(F)(F)F)cc2-c2ccc3ccccc3c2)cc1
[4]
  MIC: 4 µg/mL (≈ 9.25 µM)
[5]
  MIC: 2 µg/mL (≈ 4.63 µM)
[2]
  Ratio: 19
Staphylococcus aureus [3]
  MIC: 1 µg/mL (≈ 2.31 µM)

## NS(=O)(=O)Nc1ccc(-n2nc(C(F)(F)F)cc2-c2ccc3c(ccc4ccccc43)c2)cc1
[4]
  MIC: 2 µg/mL (≈ 4.15 µM)
Mus musculus [6]
  Activity: > 20%
[1]
  MIC: 2 µg/mL (≈ 4.15 µM)
Mus musculus [7]
  Activity: Toxic
Staphylococcus aureus [8]
  Survival: <=2 day
[5]
  MIC: 1 µg/mL (≈ 2.07 µM)
Mus musculus [9]
  Activity: Toxic
Staphylococcus aureus [10]
  Activity: 99.91%
Staphylococcus aureus [11]
  Activity: tde
[2]
  Ratio: 12
Staphylococcus aureus [3]
  MIC: 1 µg/mL (≈ 2.07 µM)

## O=C(N[C@H](CO)[C@H](O)c1ccc([N+](=O)[O-])cc1)C(Cl)Cl [CHLORAMPHENICOL]
[4]
  MIC: 2 µg/mL (≈ 6.19 µM)
[1]
  MIC: 8 µg/mL (≈ 24.8 µM)
Staphylococcus aureus [12]
  MIC: 64 µg/mL (≈ 198 µM)
Staphylococcus aureus [3]
  MIC: 8 µg/mL (≈ 24.8 µM)
Staphylococcus aureus [13]
  MIC: 32 µg/mL (≈ 99 µM)

## NCCC(=O)Nc1ccc(-n2nc(C(F)(F)F)cc2-c2ccc3c(ccc4ccccc43)c2)cc1
[1]
  MIC: 4 µg/mL (≈ 8.43 µM)
[2]
  Ratio: 1.5
Staphylococcus aureus [3]
  MIC: 4 µg/mL (≈ 8.43 µM)
HT-29
  IC50: 6 µg/mL (≈ 12.6 µM)

## NCC(=O)Nc1ccc(-n2nc(C(F)(F)F)cc2-c2ccc3c(c2)oc2ccccc23)cc1
[1]
  MIC: 4 µg/mL (≈ 8.88 µM)
[2]
  Ratio: 1.6
Staphylococcus aureus [3]
  MIC: 4 µg/mL (≈ 8.88 µM)
HT-29
  IC50: 6.5 µg/mL (≈ 14.4 µM)

## NCCCC[C@H](N)C(=O)Nc1ccc(-n2nc(C(F)(F)F)cc2-c2ccc(-c3ccc(C(F)(F)F)cc3)cc2)cc1
[1]
  MIC: 4 µg/mL (≈ 6.95 µM)
[2]
  Ratio: 0.8
Staphylococcus aureus [3]
  MIC: 4 µg/mL (≈ 6.95 µM)
HT-29
  IC50: 3.3 µg/mL (≈ 5.73 µM)

## NCCCC[C@H](N)C(=O)Nc1ccc(-n2nc(C(F)(F)F)cc2-c2ccc3c(ccc4ccccc43)c2)cc1
[2]
  Ratio: 4.9
HT-29
  IC50: 19.5 µg/mL (≈ 36.7 µM)

## Cc1ccc(-c2cc(C(F)(F)F)nn2-c2ccc(S(N)(=O)=O)cc2)cc1 [CELECOXIB]
[1]
  MIC: 16 µg/mL (≈ 42 µM)
Staphylococcus aureus [14]
  FC: 6
[2]
  Ratio: 0.6
Staphylococcus aureus [3]
  MIC: 32 µg/mL (≈ 83.9 µM)
HT-29
  IC50: 18 µg/mL (≈ 47.2 µM)

## NCCCC[C@@H](N)C(=O)Nc1ccc(-n2nc(C(F)(F)F)cc2-c2ccc3c(c2)Nc2ccccc2S3)cc1
[1]
  MIC: 4 µg/mL (≈ 7.24 µM)
[2]
  Ratio: 4.4
Staphylococcus aureus [3]
  MIC: 4 µg/mL (≈ 7.24 µM)
HT-29
  IC50: 17.5 µg/mL (≈ 31.7 µM)

## NCC(=O)Nc1ccc(-n2nc(C(F)(F)F)cc2-c2ccc3c(ccc4ccccc43)c2)cc1 [AR-12]
[1]
  MIC: 4 µg/mL (≈ 8.69 µM)
[2]
  Ratio: 0.9
Staphylococcus aureus [3]
  MIC: 4 µg/mL (≈ 8.69 µM)

## NCCC(=O)Nc1ccc(-n2nc(C(F)(F)F)cc2-c2ccc(-c3ccc(C(F)(F)F)cc3)cc2)cc1
[1]
  MIC: 4 µg/mL (≈ 7.72 µM)
[2]
  Ratio: 1.1
Staphylococcus aureus [3]
  MIC: 4 µg/mL (≈ 7.72 µM)
HT-29
  IC50: 4.2 µg/mL (≈ 8.1 µM)
